Laboratory results reported in ChEMBL document CHEMBL4316659, “Selective Antiproliferative Withanolides from Species in the Genera Eriolarynx and Deprea” (J Nat Prod, 2019).

Assays:
SW1573 [1] = assay: Antiproliferative activity against human SW1573 cells incubated for 48 hrs in presence of P-gp and CYP3A4/5 inhibitor verapamil by SRB assay; format: functional; details: SW1573, 48 h
Method in brief: (§1)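 Wild-type SW1573 (2500 cells/well) and P-gp-overexpressing SW1573/Pgp (5000 cells/well) in RPMI 1640 with 5% FBS. Seeded 24 h, then exposed 48 h to serial dilutions (0.01−100 μM) with or without 10 μM verapamil (final) in the medium. Paclitaxel and vinblastine were reference drugs. SRB read at 530/620 nm. GI50 by NCI formulas, mean of at least two independent experiments ± SD.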

[2] = Ratio of GI50 for antiproliferative activity against human hTERT-BJ cells incubated for 48 hrs by SRB assay to GI50 for antiproliferative activity against human SW1573 cells incubated for 48 hrs by SRB assay; format: toxicity, cell-based; details: hTERT-BJ cells versus SW1573 cells, read-out: RatioGI50
Method in brief: (§2)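 Selectivity is GI50 in the nontumor BJ-hTERT fibroblasts divided by GI50 in each tumor line. All values come from the same 48 h SRB assay, with 0.01−100 μM serial dilutions.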

[3] = Ratio of GI50 for antiproliferative activity against human hTERT-BJ cells incubated for 48 hrs by SRB assay to GI50 for antiproliferative activity against human HBL100 cells incubated for 48 hrs by SRB assay; method in brief: as §2
T47D = assay: Antiproliferative activity against human T47D cells incubated for 48 hrs by SRB assay; format: functional
Method in brief: (§3)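 Cells kept in RPMI 1640 with 5% FBS and 2 mM L-glutamine at 37 °C under 5% CO2. Seeded at 2500 (A549, HBL-100, HeLa, SW1573) or 5000 (T-47D, WiDr, BJ-hTERT) cells/well and left 24 h. Compounds added as serial dilutions (0.01−100 μM) for 48 h. SRB staining read at 530 and 620 nm. GI50 calculated by NCI formulas. Mean of at least two independent experiments ± SD.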

[4] = Ratio of GI50 for antiproliferative activity against human hTERT-BJ cells incubated for 48 hrs by SRB assay to GI50 for antiproliferative activity against human HeLa cells incubated for 48 hrs by SRB assay; format: toxicity, cell-based; details: hTERT-BJ cells versus HeLa cells, read-out: RatioGI50; method in brief: as §2
WiDr = assay: Antiproliferative activity against human WiDr cells incubated for 48 hrs by SRB assay; format: functional; method in brief: as §3
A549 = assay: Antiproliferative activity against human A549 cells incubated for 48 hrs by SRB assay; format: functional; details: A549, 48 h; method in brief: as §3
HBL-100 = assay: Antiproliferative activity against human HBL100 cells incubated for 48 hrs by SRB assay; format: functional; details: HBL-100, 48 h; method in brief: as §3
[5] = Ratio of GI50 for antiproliferative activity against human hTERT-BJ cells incubated for 48 hrs by SRB assay to GI50 for antiproliferative activity against human A549 cells incubated for 48 hrs by SRB assay; method in brief: as §2
HeLa = assay: Antiproliferative activity against human HeLa cells incubated for 48 hrs by SRB assay; format: functional; method in brief: as §3
SW1573 [6] = assay: (§4) Resistance factor, ratio of GI50 for Antiproliferative activity against human SW1573 cells over-expressing P-gp incubated for 48 hrs in absence of P-gp and CYP3A4/5 inhibitor verapamil by SRB assay to GI50 for antiproliferative activity against human SW1573 cells incubated for 48 hrs in absence of P-gp and CYP3A4/5 inhibitor verapamil by SRB assay; format: functional
Method in brief: (§5)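 Resistance factor is GI50 in SW1573/Pgp divided by GI50 in wild-type SW1573. Both come from 48 h SRB assays, run with 10 μM verapamil (final) or without it.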

SW1573 [7] = assay: Antiproliferative activity against human SW1573 cells incubated for 48 hrs by SRB assay; format: functional; details: SW1573, 48 h; method in brief: as §3
SW1573 [8] = assay: Antiproliferative activity against human SW1573 cells over-expressing P-gp incubated for 48 hrs in presence of P-gp and CYP3A4/5 inhibitor verapamil by SRB assay; format: functional; details: SW1573, 48 h; method in brief: as §1
SW1573 [9] = assay: Antiproliferative activity against human SW1573 cells incubated for 48 hrs in absence of P-gp and CYP3A4/5 inhibitor verapamil by SRB assay; format: functional; details: SW1573, 48 h; method in brief: as §1
[10] = Ratio of GI50 for antiproliferative activity against human hTERT-BJ cells incubated for 48 hrs by SRB assay to GI50 for antiproliferative activity against human T47D cells incubated for 48 hrs by SRB assay; format: toxicity, cell-based; details: hTERT-BJ cells versus T47D cells, read-out: RatioGI50; method in brief: as §2
SW1573 [11] = assay: as §4, with “presence” for “absence”; format: functional; method in brief: as §5
SW1573 [12] = assay: Antiproliferative activity against human SW1573 cells over-expressing P-gp incubated for 48 hrs in absence of P-gp and CYP3A4/5 inhibitor verapamil by SRB assay; format: functional; details: SW1573, 48 h; method in brief: as §1
[13] = Ratio of GI50 for antiproliferative activity against human hTERT-BJ cells incubated for 48 hrs by SRB assay to GI50 for antiproliferative activity against human WiDr cells incubated for 48 hrs by SRB assay; format: toxicity, cell-based; details: hTERT-BJ cells versus WiDr cells, read-out: RatioGI50; method in brief: as §2
[14] = Antiproliferative activity against human hTERT-BJ cells incubated for 48 hrs by SRB assay; format: cell-based; method in brief: as §3

| GI50 (SW1573 [1]) | GI50 (T47D) | GI50 (A549) | GI50 (HeLa) | GI50 (SW1573 [7]) | GI50 (SW1573 [8]) | GI50 (SW1573 [9]) | GI50 (SW1573 [12]) | SMILES | selectivity ratio at 48 h [2] | RatioGI50 [3] | selectivity ratio at 48 h [4] | GI50 (WiDr) | GI50 (HBL-100) | RatioGI50 [5] | RatioGI50 (SW1573 [6]) | selectivity ratio at 48 h [10] | RatioGI50 (SW1573 [11]) | selectivity ratio at 48 h [13] | GI50 at 48 h [14] |
| --- | --- | --- | --- | --- | --- | --- | --- | --- | --- | --- | --- | --- | --- | --- | --- | --- | --- | --- | --- |
| 3.9 µM | 4.7 µM | 2.8 µM | 2.5 µM | 2.4 µM | 1.7 µM | 2.1 µM | 2.3 µM | CCO[C@@H]1O[C@@](C)([C@H]2CC(C)=C(C)C(=O)O2)[C@H]2CC[C@H]3[C@@H]4[C@@H](O)C=C5[C@@H](O)C=CC(=O)[C@]5(C)[C@H]4CC[C@]123 | 2 to 10 | 2 - 10 | 2 to 10 | 6.1 µM | 3.2 µM | 2 - 10 | 1.1 | 2 to 10 | 0.4 | 2 to 10 | > 10 µM |
| 5.5 µM | 6.4 µM | > 10 µM | 3.3 µM | 4.4 µM | 2.7 µM | 4.1 µM | 4.5 µM | C[C@]12C(=O)C=CC=C1[C@H](O)[C@H]1O[C@]3([C@@H]4C[C@]5(C)C(=O)O[C@H]4C[C@@]5(C)O)CC[C@@]4(O3)[C@H]1[C@@H]2CC[C@]4(C)O | – | – | – | > 10 µM | > 10 µM | – | 1.1 | – | 0.5 | – | 5.3 µM |
| – | > 10 µM | > 10 µM | > 10 µM | > 10 µM | – | – | – | C[C@]12C(=O)C=CCC1=C[C@H]1O[C@]3([C@@H]4C[C@]5(C)C(=O)O[C@H]4C[C@@]5(C)O)CC[C@@]4(O3)[C@H]1[C@@H]2CC[C@]4(C)O | 2 to 10 | 2 - 10 | 2 to 10 | > 10 µM | > 10 µM | 2 - 10 | – | 2 to 10 | – | 2 to 10 | > 10 µM |
| – | > 10 µM | > 10 µM | > 10 µM | > 10 µM | – | – | – | C[C@]1(O)CC[C@H]2[C@H]3[C@H](O[C@]4([C@@H]5C[C@]6(C)C(=O)O[C@H]5C[C@@]6(C)O)CC[C@@]31O4)[C@@H](O)[C@]13O[C@H]1C=CC(=O)[C@]23C | 2 to 10 | – | 2 to 10 | > 10 µM | > 10 µM | – | – | 2 to 10 | – | 2 to 10 | – |
| – | > 10 µM | > 10 µM | > 100 µM | > 10 µM | – | – | – | CC1=C(C)C(=O)O[C@@H]([C@]2(C)OC(O)[C@@]34CC[C@H]5[C@@H](CC=C6CC=CC(=O)[C@@]65C)[C@](O)(CC[C@H]23)O4)C1 (stereo not given in full) | 2 to 10 | – | 2 to 10 | > 10 µM | > 10 µM | – | – | 2 to 10 | – | 2 to 10 | – |
| – | > 10 µM | > 10 µM | > 10 µM | > 10 µM | – | – | – | CC1=C(C)C(=O)O[C@@H]([C@]2(C)OC(O)[C@]34CC[C@H]5[C@@H]([C@H](O)C=C6CC=CC(=O)[C@@]65C)[C@@H]3CC[C@H]24)C1 (stereo not given in full) | 2 to 10 | – | 2 to 10 | > 10 µM | > 10 µM | – | – | 2 to 10 | – | 2 to 10 | – |
| – | > 10 µM | > 10 µM | > 10 µM | > 10 µM | – | – | – | CC1=C(C)C(=O)O[C@@H]([C@](C)(O)[C@H]2CC[C@H]3[C@@H]4[C@@H](O)C=C5[C@@H](O)C=CC(=O)[C@]5(C)[C@H]4CC[C@]23CO)C1 | 2 to 10 | – | 2 to 10 | > 10 µM | > 10 µM | – | – | 2 to 10 | – | 2 to 10 | – |
| – | > 10 µM | > 10 µM | > 10 µM | > 10 µM | – | – | – | CC1=C(CO)C(=O)O[C@@H]([C@]2(C)OC(O)[C@@]34CC[C@H]5[C@@H](CC=C6CC=CC(=O)[C@@]65C)[C@](O)(CC[C@H]23)O4)C1 (stereo not given in full) | 2 to 10 | – | 2 to 10 | > 10 µM | > 10 µM | – | – | 2 to 10 | – | 2 to 10 | – |
| – | > 10 µM | > 10 µM | > 10 µM | > 10 µM | – | – | – | C[C@]12C(=O)CC=CC1=C[C@H]1O[C@]3([C@@H]4C[C@]5(C)C(=O)O[C@H]4C[C@@]5(C)O)CC[C@@]4(O3)[C@H]1[C@@H]2CC[C@]4(C)O | 2 to 10 | – | 2 to 10 | > 10 µM | > 10 µM | – | – | 2 to 10 | – | 2 to 10 | – |
| – | > 10 µM | > 10 µM | > 10 µM | > 10 µM | – | – | – | CC1=C(C)C(=O)O[C@@H]([C@]2(C)OC(O)[C@]34CC[C@H]5[C@@H]([C@H](O)C=C6C=CCC(=O)[C@@]65C)[C@@H]3CC[C@H]24)C1 (stereo not given in full) | 2 to 10 | – | 2 to 10 | > 10 µM | > 10 µM | – | – | 2 to 10 | – | 2 to 10 | – |
| – | > 10 µM | > 10 µM | > 10 µM | > 10 µM | – | – | – | CC1=C(C)C(=O)O[C@@H]([C@]2(C)OC(O)[C@]34CC[C@H]5[C@@H]([C@@H](O)C=C6[C@@H](O)C=CC(=O)[C@@]65C)[C@@H]3CC[C@H]24)C1 (mixture of isomers) | 2 to 10 | 2 - 10 | 2 to 10 | > 10 µM | > 10 µM | 2 - 10 | – | 2 to 10 | – | 2 to 10 | > 10 µM |
| 0.0016 µM | – | – | – | – | 0.0042 µM | 0.0015 µM | 0.196 µM | CC(=O)O[C@H]1C(=O)[C@@]2(C)[C@H]([C@H](OC(=O)c3ccccc3)[C@]3(O)C[C@H](OC(=O)[C@H](O)[C@@H](NC(=O)c4ccccc4)c4ccccc4)C(C)=C1C3(C)C)[C@]1(OC(C)=O)CO[C@@H]1C[C@@H]2O [PACLITAXEL] | – | – | – | – | – | – | 128 | – | 2.6 | – | – |
| 0.0008 µM | – | – | – | – | 0.001 µM | 0.0009 µM | 2.05 µM | CC[C@]1(O)C[C@@H]2CN(CCc3c([nH]c4ccccc34)[C@@](C(=O)OC)(c3cc4c(cc3OC)N(C)[C@H]3[C@@](O)(C(=O)OC)[C@H](OC(C)=O)[C@]5(CC)C=CCN6CC[C@]43[C@@H]65)C2)C1 [VINBLASTINE] | – | – | – | – | – | – | 2388 | – | 1.3 | – | – |
